Data set [1] can be described thus: AUC (0 to 24 hrs) in C57BL/6 mouse pancreas at 60 mg/kg. Set-up: time < 24 hr, dose 60 mg/kg. Format: ADME, organism-based, C57BL6. Put shortly: (§1)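 Normal male-unspecified C57BL6 mice given a single 60 mg/kg dose; plasma, liver, pancreas and muscle sampled over 0-24 h, 3 animals with samples pooled for analysis; Cmax (μM) and AUC0-24h (μM*h) of parent drug reported.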

Data set [2] is described as follows: Cmax in C57BL/6 mouse liver at 60 mg/kg. Format: ADME, organism-based, C57BL6. Details: dose 60 mg/kg. The method in brief:
as §1

The nature of data set [3]: AUC (0 to 24 hrs) in C57BL/6 mouse muscle at 60 mg/kg. The format is ADME, organism-based, C57BL6, Muscle tissue. Set-up: time < 24 hr, dose 60 mg/kg. Put shortly: as §1
The subject of data set [4] is Mus musculus. Nature of the data set: Antidiabetic activity in high fat diet-induced obese C57BL/6 type 2 diabetes mouse model assessed as increase in plasma insulin AUC at 100 mg/kg, po administered QD for 4 weeks by intravenous glucose tolerance test. Set-up: dose 100 mg/kg. The settings on record: C57BL6. Format: functional, organism-based. Put shortly: (§2)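 Male C57BL6 mice kept on high fat diet dosed orally once daily with vehicle (dH2O) or compound at 30 to 100 mg/kg. Intravenous glucose tolerance test then run; plasma glucose excursion and plasma insulin AUC (0-120 min) calculated; n = 8 mice/group, mean ± SEM, p < 0.05 vs vehicle.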

Data set [5] can be described thus: AUC (0 to 24 hrs) in C57BL/6 mouse liver at 60 mg/kg. The format is ADME, organism-based, C57BL6. Details: time < 24 hr, dose 60 mg/kg. Put shortly: as §1
Data set [6] can be described thus: AUC (0 to 24 hrs) in C57BL/6 mouse plasma at 60 mg/kg. The format is ADME, organism-based, C57BL6. Details: time < 24 hr, dose 60 mg/kg. The method in brief:
as §1

Data set [7] concerns Mus musculus. Briefly: Antidiabetic activity in high fat diet-induced obese C57BL/6 type 2 diabetes mouse model assessed as reduction of glucose output from liver at 30 to 100 mg/kg, po administered QD for 4 weeks by intravenous glucose tolerance test. The format is functional, organism-based. The note with it: C57BL6. Put shortly: as §2
Data set [8] in a line: Cmax in C57BL/6 mouse plasma at 60 mg/kg. Format: ADME, organism-based, C57BL6. Details: dose 60 mg/kg. The method in brief:
as §1

Data set [9] has as its system Mus musculus. Briefly: Antidiabetic activity in po dosed high fat diet-induced obese C57BL/6 type 2 diabetes mouse model assessed as decrease in glucose excursion administered QD for 4 weeks by intravenous glucose tolerance test. Format: functional, organism-based. The note with it: C57BL6. The method in brief: as §2
Data set [10] in a line: Cmax in C57BL/6 mouse pancreas at 60 mg/kg. The format is ADME, organism-based, C57BL6. Details: dose 60 mg/kg. Put shortly:
as §1

Data set [11] can be described thus: Cmax in C57BL/6 mouse muscle at 60 mg/kg. The format is ADME, organism-based, C57BL6, Muscle tissue. Details: dose 60 mg/kg. Put shortly:
as §1

In data set [12] the target is T1, Hexokinase-4 (Homo sapiens) (UniProt P35557).
T1 sequence (whole entry): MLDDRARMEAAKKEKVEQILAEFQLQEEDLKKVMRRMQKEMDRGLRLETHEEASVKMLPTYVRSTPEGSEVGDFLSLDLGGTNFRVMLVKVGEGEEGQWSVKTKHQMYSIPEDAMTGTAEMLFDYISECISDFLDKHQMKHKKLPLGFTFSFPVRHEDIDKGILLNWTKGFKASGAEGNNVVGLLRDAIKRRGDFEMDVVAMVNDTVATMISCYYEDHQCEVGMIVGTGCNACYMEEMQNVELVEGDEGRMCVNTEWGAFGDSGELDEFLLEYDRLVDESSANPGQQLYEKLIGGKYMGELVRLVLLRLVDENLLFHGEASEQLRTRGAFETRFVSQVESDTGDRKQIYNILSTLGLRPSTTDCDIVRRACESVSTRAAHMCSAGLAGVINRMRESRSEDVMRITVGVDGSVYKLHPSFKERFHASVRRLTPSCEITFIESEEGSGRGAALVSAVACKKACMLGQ
Nature of the data set: Activation of His-tagged human recombinant liver glucokinase expressed in Escherichia coli BL21 (DE3) assessed as drug level required for half-maximal activation. Format: single protein. Put shortly: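 Recombinant human liver GK (aa 17-466), His-tagged, expressed in E. coli BL21 Star (DE3), nickel affinity purified, tag cleaved (GPGSM left), then anion exchange and gel filtration to >95%.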

The test system of data set [13] is Mus musculus. Briefly: Antidiabetic activity in high fat diet-induced obese C57BL/6 type 2 diabetes mouse model assessed as improvement of glucose uptake at 30 to 100 mg/kg, po administered QD for 4 weeks by intravenous glucose tolerance test. Format: functional, organism-based. The note with it: C57BL6. The method in brief:
as §2

Data set [14] relates to Mus musculus. Nature of the data set: Antidiabetic activity in high fat diet-induced obese C57BL/6 type 2 diabetes mouse model assessed as improvement of insulin sensitivity at 30 to 100 mg/kg, po administered QD for 4 weeks by intravenous glucose tolerance test. The format is functional, organism-based. The settings on record: C57BL6. Put shortly:
as §2

The test system of data set [15] is Mus musculus. Briefly: Antidiabetic activity in high fat diet-induced obese C57BL/6 type 2 diabetes mouse model assessed as increase in plasma insulin AUC at 30 mg/kg, po administered QD for 4 weeks by intravenous glucose tolerance test. Format: functional, organism-based. Set-up: dose 30 mg/kg. The settings on record: C57BL6. The method in brief:
as §2

Data set [16] has as its system Mus musculus. Briefly: Reduction in glucose excursion in C57BL/6 mouse at 50 mg/kg, po in water administered 30 mins before glucose challenge measured at 0.5 hr postdose by oral glucose tolerance test. Format: functional, C57BL6. Set-up: scale not given: the % may be the effect or the level left. The method in brief: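 Normal C57BL6 mice dosed by oral gavage at 50 mg/kg, with water as vehicle. Oral glucose at 1 g/kg 30 min after dosing. Plasma glucose read by glucose meter at 0 h and at 0.5, 1, 2 and 4 h post-dose. Reported as % reduction from vehicle control at the stated time, with significance at p < 0.05 or the p-value given.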

Data set [17] is described as follows: Permeability at 5 to 10 uM at pH 4, 6.8 and 8 by PAMPA. The note with it: pH 4, 6.8, 8, 10 µM.
Data set [18] concerns Mus musculus. Briefly: Reduction in glucose excursion in C57BL/6 mouse at 10 mg/kg, iv administered 30 mins before glucose challenge measured at 2 hrs postdose by oral glucose tolerance test. Format: functional, C57BL6. Details: scale not given: the % may be the effect or the level left. Put shortly:
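Normal C57BL6 mice, compound given IV at 10 mg/kg. Oral glucose at 1 g/kg 30 min after dosing. Plasma glucose read by glucose meter at 0 h and at 0.5, 1, 2 and 4 h post-dose. Reported as % reduction from vehicle control at the stated time, with significance at p < 0.05 or the p-value given.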

A short description of data set [19]: Metabolic stability in human liver microsomes assessed as half life. The format is ADME, Microsome. The method in brief: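 Compound incubated at 1 μM with human liver microsomes plus selected cofactors (NADPH, UDPGA); clearance followed at 4 time points as % test compound remaining, giving half-life.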
The subject of data set [20] is Mus musculus. Briefly: Reduction in glucose excursion in C57BL/6 mouse at 50 mg/kg, po in microemulsion administered 30 mins before glucose challenge measured at 0.5 hrs postdose by oral glucose tolerance test. Format: functional, C57BL6. Set-up: scale not given: the % may be the effect or the level left. Put shortly:
(§3)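 C57BL6 mice grouped by matched 0-h plasma glucose; compound given by oral gavage (5 mL/kg) at 50 mg/kg (or 72 mg/kg) in microemulsion (Cremophor RH40, corn oil-monodiglyceride, propylene glycol, ethanol; diluted 2:3 with water) or in water; oral glucose 1 g/kg 30 min later. Blood sampled at 0.5, 1, 2 and 4 h post-dosing for glucose (meter) and insulin; % reduction from control.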

The nature of data set [21]: Aqueous solubility by HPLC analysis. The format is physicochemical. The settings on record: buffer.
Data set [22] is described as follows: Intrinsic solubility in neutral pH by HPLC analysis. The format is physicochemical.
Data set [23] relates to Mus musculus. Briefly: Reduction in glucose excursion in C57BL/6 mouse at 50 mg/kg, po in water administered 30 mins before glucose challenge measured at 1 hr postdose by oral glucose tolerance test. Format: functional, C57BL6. Details: scale not given: the % may be the effect or the level left. The method in brief: as §3
Data set [24] relates to Mus musculus. Nature of the data set: Reduction in glucose excursion in C57BL/6 mouse at 50 mg/kg, po in water administered 30 mins before glucose challenge measured at 2 hrs postdose by oral glucose tolerance test. The format is functional, C57BL6. Set-up: scale not given: the % may be the effect or the level left. The method in brief: as §3

Molecules are shown by their SMILES. Calls of active or inactive are those of the source. The calls are words filed in the database; no cut-off is given here.

From ChEMBL document CHEMBL1155225, “Investigation of functionally liver selective glucokinase activators for the treatment of type 2 diabetes” (J Med Chem, 2009) come the findings set out here.

For `COc1ccc2nc(NC(=O)[C@H](CC3CCCC3)c3ccc(S(=O)(=O)N4CCN(C)CC4)cc3)sc2n1`, the AUC(0-t) at 24 h in [1] turned out to be 3230 µM·h; in data set [3] it was 167 µM·h; in [5], 511 µM·h; in data set [6], 52.4 µM·h. The Cmax in data set [2] amounted to 44.5 µM; in [8] it was 4.3 µM; in [10] it was 218 µM; in [11], 34.6 µM. The outcome in the data set on Mus musculus [4] and in the data set on Mus musculus [15] was inactive. Also, the outcome in the data set on Mus musculus [7], with Mus musculus [13] and in the data set on Mus musculus [14] was Active. The Activity result in the data set on Mus musculus [9] was “Dose-dependent effect”; in [12] it was 23 nM.
Regarding `COc1ccc2nc(NC(=O)C(CC3CCCC3)c3ccc(S(=O)(=O)N4CCNCC4)cc3)sc2n1.Cl` (stereo unspecified), the Activity with Mus musculus [16] is 22%; in the data set on Mus musculus [18] it was 26%; in data set [12] it was 50 nM. In addition, the logPm in [17] is listed as -4.9. The half-life in data set [19] was less than 1.5 min.
On to `COc1ccc2nc(NC(=O)C(CC3CCCC3)c3ccc(S(N)(=O)=O)cc3)sc2n1` (stereo unspecified), for which the Activity in the data set with Mus musculus [20] worked out at 22%; in data set [12], 897 nM. This molecule returned a solubility in data set [21] of less than 2 µg/mL. For the same molecule, the logPm in [17] is reported as -4.4. The half-life in data set [19] was 23.1 min.
As for `COc1ccc2nc(NC(=O)C(CC3CCCC3)c3ccc(S(=O)(=O)NCC(=O)O)cc3)sc2n1` (stereo unspecified), the logPm in [17] was -4.4. Also, in [22], the solubility is more than 570 µg/mL. The Activity in the data set on Mus musculus [23] came out at 26%; in data set [12] it was 1860 nM; in the data set with Mus musculus [24], 20%. For the same molecule, in [19], the half-life was 27.2 min.
